eIF4E-4G inh: blocks eIF4E binding to eIF4G. TR-FRET eIF4E-eIF4GI(517-606) binding, 2 h. inhibition, % at 21.7 µM. 220,000 compounds, 0.37% hits. AID 782;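 also: 0% = full FRET control wells and 100% = background wells lacking eIF4GI fragment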
p47phox inh: inhibitors of human p47phox binding; P14598; p47phox/p22phox peptide binding, fluorescence polarization, 2 h; inhibition, % at 24.7 µM; 220,000 compounds, 0.53% hits;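 also: 0% = p47phox with labelled peptide and 100% = labelled peptide alone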
Target sequence (P14598 whole entry, looked up): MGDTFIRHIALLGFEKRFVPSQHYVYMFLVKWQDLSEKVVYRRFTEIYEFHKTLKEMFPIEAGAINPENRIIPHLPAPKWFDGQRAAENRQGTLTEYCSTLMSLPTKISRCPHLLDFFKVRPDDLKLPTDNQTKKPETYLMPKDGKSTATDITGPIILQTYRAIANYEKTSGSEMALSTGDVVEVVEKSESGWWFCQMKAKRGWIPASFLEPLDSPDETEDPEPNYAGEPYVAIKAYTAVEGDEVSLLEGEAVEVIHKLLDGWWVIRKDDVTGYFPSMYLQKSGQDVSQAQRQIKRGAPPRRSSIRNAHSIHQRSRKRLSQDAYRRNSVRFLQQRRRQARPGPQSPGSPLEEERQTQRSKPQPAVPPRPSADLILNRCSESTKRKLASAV
SUMO HTRF inh: inhibitors of human SUMOylation (UBC9). P63279. HTRF SUMOylation assay, SAE1/SAE2 + UBC9, in vitro. inhibition, % at 35 µM. 290,000 compounds, 0.36% hits; in the data active = inhibition above about 50%, passing the limit was not always enough
Target sequence (P63279 whole entry, looked up): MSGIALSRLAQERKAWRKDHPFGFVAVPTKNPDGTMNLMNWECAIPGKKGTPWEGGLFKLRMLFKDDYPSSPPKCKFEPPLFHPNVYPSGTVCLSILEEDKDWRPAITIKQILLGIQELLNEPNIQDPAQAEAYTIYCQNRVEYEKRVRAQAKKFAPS
p97 inhibitor: inhibitors of human p97 ATPase. P55072. recombinant p97 ATPase, Kinase-Glo ATP luminescence, 3 h. inhibition, % at 8 µM. 220,000 compounds, 0.42% hits; in the data active = inhibition above about 15%;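 also: 0% = DMSO vehicle and 100% = wells lacking enzyme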
14-3-3 Bad inh: disrupts binding of bovine 14-3-3 zeta to phospho-Bad peptide | TR-FRET 14-3-3zeta/Dy647-pBad peptide displacement, 1 h | 220,000 compounds, 0.71% hits | inhibition, % at 21.7 µM;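 active = inhibition above about 70%, limit read from the data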;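 also: 0% = full 14-3-3 plus peptide FRET controls and 100% = background without 14-3-3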
Tb MetRS inh: blocks T. brucei methionyl-tRNA synthetase activity; inhibition, % at 11.9 µM; AID 624268; 360,000 compounds, 0.4% hits; purified T. brucei MetRS, ATP depletion, Kinase-Glo luminescence;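 active = inhibition above a per-plate cutoff of the control wells' mean inhibition plus 3 SD, cut at about 5.5% in these data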;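 also: 0% = DMSO wells median and 100% = median of wells with control inhibitor compound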
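Test system – parasite MetRS enzyme · Reagent – substrates ATP, L-methionine and bulk Escherichia coli tRNA · Doses – 11.9 µM compound single dose, 0.9% DMSO · Times – 15 min enzyme-compound preincubation, 2 h reaction, 10 min detection, 25 °C · Signal – Kinase-Glo luminescence, ATP depletion format · Controls – DMSO-only wells as low control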
Starred values were filed as active, the others as inactive; . = no result shown; + = active, no number; [ ] = dose if it differs, or a comment. The list is not random: actives were taken first. Their share in the collection is about 1.6%.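 The calls were made as follows, unless noted: active = inhibition above about 30% (limit read from the data); inactive = the rest.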

SMILES	eIF4E-4G inh	p47phox inh	SUMO HTRF inh	p97 inhibitor	14-3-3 Bad inh	Tb MetRS inh
Cc1ccc(Cl)cc1N1CCN(C(=O)c2ccc3nc[nH]c3c2)CC1	3	123*	-11	1	-1	1
COCCCn1c2nc3ccccc3nc2c2c(=O)n(-c3ccccc3OC)cnc21	-4	-14	20	2	-5	-2
Cc1ccc(NC(=O)CSc2nnc3c(n2)[nH]c2ccccc23)cc1	.	.	3	.	.	1
CCN(CC)CCn1c2ccccc2c2nc(C)sc21	13	-3	-3	5	82*	-1
COc1cccc(C(=O)Nc2nnc(-c3ccc(Cl)cc3)o2)c1	-14	1	-16	.	-10	-1
Nc1nnc(-c2cc3c(ccc4ccccc43)oc2=O)s1	19	16	66*	3	70	.
O=C(NC(Cc1ccccc1)C(=O)O)/C(=C/c1ccc(F)cc1)NC(=O)c1ccccc1 (centres undefined)	3	2	-4	-1	9	-1
CS(=O)(=O)N1CCc2cc(C(=O)Nc3ccc(COCC(F)(F)F)cc3)ccc21	.	.	10	.	.	-1
CCn1c(SCC(=O)Nc2ccccc2OC)nc2ccccc2c1=O	69*[fluorescence artefact?]	3	5	-2	-2	-2
O=C(NCC1CC1)c1ccc(Oc2cc(Cl)cc(Cl)c2)o1	-1	-20	15	2	0	0
COCCn1nnnc1CN1CCN2CCCC2C1 (centres undefined)	1	19	12	2	86*	0
CCOC(=O)C1=C(COc2ccc(C)cc2)NC(=O)NC1c1cc(C)ccc1C (centres undefined)	2	+	15	-2	-1	0
COC(=O)C1=C(N)Oc2cc(C)n(CCc3ccccc3)c(=O)c2C1c1cccnc1 (centres undefined)	-2	-7	-2	4	-11	0
COCCNc1nc2c(c(=O)[nH]c(=O)n2C)n1CCCc1ccccc1	.	.	-3	.	.	0
CC(/C=N/n1c(-c2ccco2)n[nH]c1=S)=C\c1ccco1	4	9	64*	-4	-5	0
CN(C)CCCn1c(SCC(=O)Nc2nc(-c3cccc(Br)c3)cs2)nc2ccccc2c1=O	20	76*	9	12	-27	0
Cc1ccc(N(CC(N)=O)C2SC(=O)N(C)C2=O)cc1 (centres undefined)	1	-5	-10	2	80*	-1
CC(Oc1ccccc1F)c1nnc(SCC(=O)Nc2ccc(N3CCOCC3)cc2)o1 (centres undefined)	.	.	.	.	.	0
C#CCNC(=O)C[C@@H]1C[C@@]2(C(=O)OC)CC(C)(C)CC=C2N(CCCCCCCC)C1=O	.	.	.	.	.	0
O=C1C(Br)=Cc2cccc3cccc1c23	-8	31*	23	-3	-3	-1
CCOc1cc(CN2CCN(c3ccc(C(C)=O)cc3)CC2)ccc1OC	10	-3	-8	1	89*	-2
CCCC(=O)OCCNc1cc(SCc2ccco2)c2nonc2c1[N+](=O)[O-]	3	-11	90*	2	-9	0
CC(C)(C)c1cc(CN2CCCC(O)C2)c(O)c(C(C)(C)C)c1 (centres undefined)	8	-6	-4	-12	73*	-1
COc1cc2c(cc1OC)CN(C(=S)NC(=O)c1ccccc1)CC2	-2	31*	15	-1	6	0
O=C(NCc1ccco1)Nc1ccc2snnc2c1	1	-19	69*	-2	1	-1
SMILES	eIF4E-4G inh	p47phox inh	SUMO HTRF inh	p97 inhibitor	14-3-3 Bad inh	Tb MetRS inh
COc1ccc(-n2ccnc2SCC(=O)c2c(N)n(C3CC3)c(=O)[nH]c2=O)cc1	.	.	.	.	.	0
CC(/C=C1\SC(=S)N(NS(=O)(=O)c2ccc(C)cc2)C1=O)=C\c1ccccc1	-1	-93	59*	-10	28	0
CCOC(=O)CSc1nnc(CSc2nc(C)cc(C)n2)n1Cc1ccco1	136*[fluorescence artefact?]	1	7	-4	11	0
Cc1ccc(S(=O)(=O)CCC(=O)NCc2ccccc2Cl)cc1	60*	0	-4	2	-21	-1
S=C(NCCCN1CCOCC1)NCCCN1CCOCC1	-18	-4	-2	-6	4	-1
Cc1ccc(N(C(=O)c2ccc3c(c2)OCO3)C2C=CS(=O)(=O)C2)cc1C (centres undefined)	.	.	19	.	.	0
Clc1ccccc1OCCNc1nc(NCC2CC2)nc2ccsc12	.	.	.	.	.	0
Cc1cccc(NC(=O)CSc2nc3ccccc3c3nc(CCc4c(C)n[nH]c4C)nn23)c1	-3	0	-2	9	17	-1
Cc1cc(C)c2c(=O)n(CC(=O)Nc3ccc(Br)c(C)c3)sc2n1	13	15	6	-2	19	-1
Cc1ccc(C)n1-c1cccc(C(=O)O)c1	25	-13	32	.	43	.
Cc1ccc(Cl)c(OCCCN(C)Cc2ccccc2)c1	4	7	6	-5	72*	0
CC1=NN(c2ccccc2)C(=O)C1N=Nc1cccc(O)c1 (centres undefined)	.	.	-3	.	.	0
COc1cc([N+](=O)[O-])ccc1-c1ccc(C(=O)Nc2ccc(NC(C)=O)cc2)o1	29	28	16	-1	95*[fluorescence artefact?]	0
CCc1nc2ccc(C(=O)N(C)CCN(C)C)cn2c1N(C)CCC(C)C	.	.	.	.	.	0
[N-]=[N+]=CC(=O)CC(c1ccccc1)N1C(=O)c2ccccc2C1=O (centres undefined)	8	51*	13	7	-5	-1
O=C(Nc1nnc([C@H]2C[C@H](O)[C@@H](CO)O2)s1)Nc1ccccc1Oc1ccccc1	.	.	.	.	.	0
CCOC(=O)N1CCN(C(=O)CCCn2c(=O)[nH]c3ccccc3c2=O)CC1	-2	-4	20	-1	-3	0
C=CCN1C(=O)/C(=C2/Sc3ccccc3N2CC)SC1=S	.	.	0	.	.	-2
COc1cc([N+](=O)[O-])ccc1-c1ccc(/C=N/NC(=O)c2ccccc2O)o1	9	-15	38	9	89*	.
COc1ccccc1N=Nc1nc(-c2ccccc2)c(-c2ccccc2)[nH]1	0	119*	-6	5	2	1
CN(CC(=O)Nc1ccc(F)cc1)C(=O)CSc1nc2ncc(Cl)cc2[nH]1	-2	-4	13	1	8	0
CC(C)COC(=O)N(C)C[C@@H]1OCc2cnnn2CCCC(=O)N([C@@H](C)CO)C[C@H]1C	.	.	.	.	.	-1
